Assay results: ChEMBL document CHEMBL4130355, “Development of a series of novel 4-anlinoquinazoline derivatives possessing quinazoline skeleton: Design, synthesis, EGFR kinase inhibitory efficacy, and evaluation of anticancer activities in vitro” (Eur J Med Chem, 2017)
Calls of active or inactive are those of the source. The calls are words filed in the database; no cut-off is given here.

Assays:
A549 [1] = assay: Antiproliferative activity against human A549 cells at 0.1 uM after 72 hrs by MTT assay relative to control; type: functional
In short: (§1)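 MTT assay in triplicate wells. Cells (2 × 10^3/well) were attached 24 h, then treated at 0.1, 1, 10, 50 or 100 µM for 24, 48 or 72 h. MTT added for 4 h, SDS solubilisation, absorbance at 570/650 nm. Inhibition = 1 − (OD treated − blank)/(OD control − blank). Reported as mean ± SD of three independent experiments.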

HepG2 [2] = assay: Cytotoxicity against human HepG2 cells at 20 uM after 48 hrs by LDH release assay (reference value: 100%); type: functional
In short: (§2)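 LDH release. HepG2 cells at 1.0 × 10^5/well were incubated 24 h at 37 °C, then treated at 2.5–40 µM for 48 h. Cells lysed with 2% lysate for 1 h gave the full-release (100%) reference; medium-only cells were the low control. LDH in the supernatant was measured per kit. Triplicates, three independent repeats.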

HepG2 [3] = assay: Induction of apoptosis in human HepG2 cells assessed as intracellular free Ca2+ levels after 48 hrs by FL1 channel/FACS analysis; type: functional, cell-based
In short: (§3)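 HepG2 seeded at 5.0 × 10^5 cells/mL, 24 h at 37 °C in 5% CO2, then treated 48 h (2.5–20 µM). Harvested cells were washed in ice-cold PBS and loaded with 4 µM Fluo-3/AM for 30 min. After trypsinizing, they were washed twice and resuspended in HEPES, and fluorescence was measured in the FL-1 channel by flow cytometry. Values are averages of at least three independent experiments.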

HepG2 [4] = assay: Induction of apoptosis in human HepG2 cells assessed as viable cells at 2.5 uM after 48 hrs by Annexin V-FITC/propidium iodide double staining-based flow cytometry (reference value: 86.4%); type: functional; settings: HepG2, 48 h, read-out: Activity
HepG2 [5] = assay: Cell cycle arrest in human HepG2 assessed as decrease in cell levels at G0/G1 phase after 48 hrs by propidium iodide-staining based flow cytometry; type: functional
In short: (§4)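 HepG2 cells at 5.0 × 10^5/well were grown 24 h, then treated at 0, 2.5, 5.0 or 10.0 µM for 48 h alongside medium-only wells. Cells fixed in 70% ice-cold ethanol for ≥24 h, treated with RNase A at 37 °C for 30 min, then stained with propidium iodide for 30 min at 4 °C in the dark. DNA content read by flow cytometry. Average of at least three experiments.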

HepG2 [6] = assay: Antiproliferative activity against human HepG2 cells at 1 uM after 48 hrs by MTT assay realtive to control; type: functional; in short: as §1
HepG2 [7] = assay: Antiproliferative activity against human HepG2 cells at 0.1 uM after 72 hrs by MTT assay realtive to control; type: functional; in short: as §1
HepG2 [8] = assay: Cytotoxicity against human HepG2 cells at 10 uM after 48 hrs by LDH release assay (reference value: 100%); type: functional; in short: as §2
HepG2 [9] = assay: Induction of apoptosis in human HepG2 cells assessed as chromatin condensation at 2.5 to 20 uM after 48 hrs by Hoechst 33342/propidium iodide double staining based laser scanning confocal microscopy; type: functional, cell-based
In short: (§5)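 HepG2 plated at 5.0 × 10^4 cells/well in DMEM with 10% FBS, 24 h at 37 °C, then treated 48 h (2.5–20 µM). After two ice-cold PBS washes, cells were stained with Hoechst 33342/PI mixed 1:1 for 30 min at 37 °C in the dark, washed three times, and imaged by laser scanning confocal microscopy at 200×.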

HepG2 [10] = assay: Antiproliferative activity against human HepG2 cells at 100 uM after 72 hrs by MTT assay realtive to control; type: functional; in short: as §1
HepG2 [11] = assay: Antiproliferative activity against human HepG2 cells after 24 hrs by MTT assay; type: functional, cell-based; settings: HepG2, 24 h
In short: (§6)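 MTT read-out. Cells seeded at 2 × 10^3/well, attached 24 h at 37 °C in 5% CO2, then exposed to 0.1–100 µM for 24, 48 or 72 h. MTT for 4 h, formazan dissolved in 10% SDS/NH4Cl for 10 h, absorbance at 570 nm corrected at 650 nm. % inhibition computed against untreated and blank wells. IC50 is the mean of at least three independent experiments.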

HepG2 [12] = assay: Cell cycle arrest in human HepG2 assessed as accumulation at G0/G1 phase at 5 uM after 48 hrs by propidium iodide-staining based flow cytometry (reference value: 69.40%); type: functional; in short: as §4
HepG2 [13] = assay: Induction of apoptosis in human HepG2 cells assessed as intracellular free Ca2+ levels at 5 uM after 48 hrs by FL1 channel/FACS analysis (reference value: 14.2%); type: functional; in short: as §3
HepG2 [14] = assay: Antiproliferative activity against human HepG2 cells at 10 uM after 48 hrs by MTT assay realtive to control; type: functional; in short: as §1
A549 [15] = assay: Antiproliferative activity against human A549 cells at 100 uM after 72 hrs by MTT assay relative to control; type: functional; in short: as §1
HepG2 [16] = assay: Induction of apoptosis in human HepG2 cells assessed as budded nuclei formation at 2.5 to 20 uM after 48 hrs by Hoechst 33342/propidium iodide double staining based laser scanning confocal microscopy; type: functional, cell-based; in short: as §5
HepG2 [17] = assay: Cell cycle arrest in human HepG2 assessed as accumulation at G0/G1 phase at 10 uM after 48 hrs by propidium iodide-staining based flow cytometry (reference value: 69.40%); type: functional; in short: as §4
HepG2 [18] = assay: Antiproliferative activity against human HepG2 cells at 10 uM after 72 hrs by MTT assay realtive to control; type: functional; in short: as §1
A549 [19] = assay: Antiproliferative activity against human A549 cells after 24 hrs by MTT assay; type: functional, cell-based; settings: A549, 24 h; in short: as §6
A549 [20] = assay: Antiproliferative activity against human A549 cells at 50 uM after 48 hrs by MTT assay relative to control; type: functional; in short: as §1
[21] = target: Epidermal growth factor receptor (Homo sapiens, UniProt P00533); settings: HEK293, at 0.0001 µM
Sequence of Epidermal growth factor receptor (P00533 whole entry): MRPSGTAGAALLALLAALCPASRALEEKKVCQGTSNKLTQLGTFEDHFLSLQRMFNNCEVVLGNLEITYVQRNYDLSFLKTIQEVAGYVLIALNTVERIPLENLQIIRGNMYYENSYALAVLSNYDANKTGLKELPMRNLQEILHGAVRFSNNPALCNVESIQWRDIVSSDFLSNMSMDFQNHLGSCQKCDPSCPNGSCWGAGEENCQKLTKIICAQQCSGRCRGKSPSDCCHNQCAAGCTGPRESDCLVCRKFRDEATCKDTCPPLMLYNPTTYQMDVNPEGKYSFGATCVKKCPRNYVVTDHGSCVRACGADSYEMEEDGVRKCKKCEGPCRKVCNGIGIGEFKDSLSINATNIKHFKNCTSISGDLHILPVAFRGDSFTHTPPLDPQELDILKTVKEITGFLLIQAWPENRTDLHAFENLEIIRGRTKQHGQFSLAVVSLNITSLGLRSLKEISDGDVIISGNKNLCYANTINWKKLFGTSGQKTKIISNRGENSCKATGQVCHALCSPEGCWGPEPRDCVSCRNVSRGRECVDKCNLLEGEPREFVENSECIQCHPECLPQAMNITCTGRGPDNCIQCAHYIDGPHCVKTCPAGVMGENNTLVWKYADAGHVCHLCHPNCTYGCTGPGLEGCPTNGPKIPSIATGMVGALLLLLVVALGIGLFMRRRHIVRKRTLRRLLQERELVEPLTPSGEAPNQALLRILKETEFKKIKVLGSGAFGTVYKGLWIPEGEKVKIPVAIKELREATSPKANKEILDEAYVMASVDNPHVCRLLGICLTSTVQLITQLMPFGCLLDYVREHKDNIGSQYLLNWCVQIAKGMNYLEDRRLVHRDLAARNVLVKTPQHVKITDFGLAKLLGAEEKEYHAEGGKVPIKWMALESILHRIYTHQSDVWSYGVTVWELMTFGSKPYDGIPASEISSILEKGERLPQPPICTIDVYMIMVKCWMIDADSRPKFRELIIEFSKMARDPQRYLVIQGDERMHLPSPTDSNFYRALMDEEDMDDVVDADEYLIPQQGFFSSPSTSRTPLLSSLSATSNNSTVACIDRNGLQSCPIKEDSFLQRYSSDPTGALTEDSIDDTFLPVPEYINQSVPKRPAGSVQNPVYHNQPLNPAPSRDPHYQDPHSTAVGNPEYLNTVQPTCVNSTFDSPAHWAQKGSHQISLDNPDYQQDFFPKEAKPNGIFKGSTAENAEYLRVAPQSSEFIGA

HepG2 [22] = assay: Antiproliferative activity against human HepG2 cells at 100 uM after 48 hrs by MTT assay realtive to control; type: functional; in short: as §1
HepG2 [23] = assay: Induction of mitochondrial membrane potential loss in human HepG2 cells assessed as mitochondrial membrane potential levels at 2.5 uM after 48 hrs by rhodamine-123 dye based FACS analysis (reference value: 90.4%); type: functional
MCF7 = assay: Antiproliferative activity against human MCF7 cells after 72 hrs by MTT assay; type: functional, cell-based; settings: MCF7, 72 h
HepG2 [24] = assay: Induction of apoptosis in human HepG2 cells assessed as nuclear fragmentation at 2.5 to 20 uM after 48 hrs by Hoechst 33342/propidium iodide double staining based laser scanning confocal microscopy; type: functional, cell-based; in short: as §5
HepG2 [25] = assay: Induction of apoptosis in human HepG2 cells assessed as viable cells at 10 uM after 48 hrs by Annexin V-FITC/propidium iodide double staining-based flow cytometry (reference value: 86.4%); type: functional; settings: HepG2, 48 h, read-out: Activity
HepG2 [26] = assay: Induction of mitochondrial membrane potential loss in human HepG2 cells assessed as mitochondrial membrane potential levels at 10 uM after 48 hrs by rhodamine-123 dye based FACS analysis (reference value: 90.4%); type: functional
HepG2 [27] = assay: Antiproliferative activity against human HepG2 cells after 48 hrs by MTT assay; type: functional, cell-based; settings: HepG2, 48 h; in short: as §6
A549 [28] = assay: Antiproliferative activity against human A549 cells at 1 uM after 24 hrs by MTT assay relative to control; type: functional; in short: as §1

Structure (SMILES): COc1cc2c(Nc3ccc(C#N)cc3)ncnc2cc1OCCCN1CCC(c2ccccc2)CC1
- Activity (A549 [1]): 5%
- Activity (HepG2 [2]): 52.94%
- Activity (HepG2 [3]): Dose-dependent effect
- viability at 2.5 µM (HepG2 [4]): 47.5%
- Activity (HepG2 [5]): Dose-dependent effect
- Activity (HepG2 [6]): 8.6%
- Activity (HepG2 [7]): 7.4%
- Activity (HepG2 [8]): 69.27%
- Activity (HepG2 [9]): Active
- Activity (HepG2 [10]): 101%
- IC50 (HepG2 [11]): 13 µM
- Activity (HepG2 [12]): 65.53%
- Activity (HepG2 [13]): 43.2%
- Activity (HepG2 [14]): 55.6%
- Activity (A549 [15]): 95.5%
- Activity (HepG2 [16]): Active
- Activity (HepG2 [17]): 60.72%
- Activity (HepG2 [18]): 63.6%
- IC50 (A549 [19]): 15 µM
- Activity (A549 [20]): 75.5%
- inhibition [21]: 39.1%
- Activity (HepG2 [22]): 102%
- Activity (HepG2 [23]): 88.3%
- IC50 (MCF7): 9.8 µM
- Activity (HepG2 [24]): Active
- viability at 10 µM (HepG2 [25]): 1.3%
- Activity (HepG2 [26]): 84%
- IC50 (HepG2 [27]): 9.56 µM
- Activity (A549 [28]): 1.9%
